From ChEMBL document CHEMBL4689842, “EUbOPEN Chemogenomics Library wave 1” (2021)
Where “and” joins values, the source holds several entries; their conditions need not be identical. Equal entries are not always repeated.

Test system: HEK-293T
Experiment: Multiplex assay against HEK293T;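 on Population Tubulin-Different-Phenotype (%): share of the cells with healthy nuclei that show this phenotype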
Format: toxicity, cell-based
Settings: human
Procedure, shortened: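 Live cells were stained at seeding with Hoechst33342, BioTracker Green Microtubule Cytoskeleton Dye, MitoTracker Red and Annexin V Alexa Fluor 680, then imaged on a CQ1 microscope at 37°C and 5% CO2 after compound addition. CellPathfinder machine-learning gating split cells into Hoechst high-intensity objects or normal cells. Normal cells were split into healthy, pyknosed or fragmented nuclei, and pyknosed cells into mitotic or apoptotic. Tubulin, mitochondrial-mass and membrane-permeability phenotypes are per cents of healthy-nucleus cells.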

[1] = 12 h, 1 µM, compound concentration 1 uM, replicate 1
[2] = 12 h, 1 µM, compound concentration 1 uM, replicate 2
[3] = 12 h, 10 µM, compound concentration 10 uM, replicate 1
[4] = 12 h, 10 µM, compound concentration 10 uM, replicate 2
[5] = 24 h, 1 µM, compound concentration 1 uM, replicate 1
[6] = 24 h, 1 µM, compound concentration 1 uM, replicate 2
[7] = 24 h, 10 µM, compound concentration 10 uM, replicate 1
[8] = 24 h, 10 µM, compound concentration 10 uM, replicate 2
[9] = 48 h, 10 µM, compound concentration 10 uM, replicate 1
[10] = 48 h, 10 µM, compound concentration 10 uM, replicate 2

`COc1cc(N2CCC(N(C)C)CC2)ccc1Nc1ncc(Cl)c(Nc2ccccc2P(C)(C)=O)n1` was tested. Which “Population Apoptotic (%)” value [1] did it give?
The value was 16%.

And the “Population Fragmented Nuclei (%)” value [1]?
The value was 19%.

What about the “Population Healthy Nuclei (%)” value [1] of the same compound?
The value was 61%.

And the “Population Hoechst High Intensity Objects (%)” value [1]?
The value was 14%.

What about the “Population Membrane Permeable-Phenotype (%)” value [1] of the same compound?
The value was 1%.

And the “Population Mitochondria Different-Phenotype (%)” value [1]?
The value was 9%.

And the “Population Mitotic Cells (%)” value [1]?
The value was 83%.

And the “Population Normal (%)” value [1]?
The value was 85%.

What about the “Population Pyknosed Nuclei (%)” value [1] of the same compound?
Its value is 18%.

And the “Population Tubulin-Different-Phenotype (%)” value [1]?
The value was 7%.

And the “Total Cell Count” value [1]?
The value was 684.

What about the “Population Apoptotic (%)” value [2] of the same compound?
The value was 14%.

What about the “Population Fragmented Nuclei (%)” value [2] of the same compound?
The value was 8%.

And the “Population Healthy Nuclei (%)” value [2]?
Its value is 84%.

What about the “Population Hoechst High Intensity Objects (%)” value [2] of the same compound?
Its value is 5%.

And the “Population Mitochondria Different-Phenotype (%)” value [2]?
Its value is 19%.

What about the “Population Mitotic Cells (%)” value [2] of the same compound?
The value was 85%.

What about the “Population Normal (%)” value [2] of the same compound?
The value was 94%.

And the “Population Pyknosed Nuclei (%)” value [2]?
The value was 6%.

And the “Population Tubulin-Different-Phenotype (%)” value [2]?
The value was 21%.

And the “Total Cell Count” value [2]?
The value was 1309.

What about the “Population Fragmented Nuclei (%)” value [3] of the same compound?
The value was 10% and 13%.

And the “Population Healthy Nuclei (%)” value [3]?
The value was 23% and 51%.

What about the “Population Hoechst High Intensity Objects (%)” value [3] of the same compound?
The value was 21% and 20%.

What about the “Population Membrane Permeable-Phenotype (%)” value [3] of the same compound?
Its value is 0% and 6%.

And the “Population Mitotic Cells (%)” value [3]?
Its value is 29% and 78%.

What about the “Population Normal (%)” value [3] of the same compound?
Its value is 78% and 79%.

What about the “Population Pyknosed Nuclei (%)” value [3] of the same compound?
Its value is 66% and 35%.

And the “Population Tubulin-Different-Phenotype (%)” value [3]?
Its value is 97% and 54%.

And the “Total Cell Count” value [3]?
The value was 211 and 606.

And the “Population Fragmented Nuclei (%)” value [4]?
The value was 3%.

What about the “Population Hoechst High Intensity Objects (%)” value [4] of the same compound?
The value was 12% and 9%.

What about the “Population Membrane Permeable-Phenotype (%)” value [4] of the same compound?
Its value is 3%.

What about the “Population Mitochondria Different-Phenotype (%)” value [4] of the same compound?
Its value is 86% and 54%.

What about the “Population Mitotic Cells (%)” value [4] of the same compound?
The value was 41% and 87%.

What about the “Population Normal (%)” value [4] of the same compound?
The value was 87% and 90%.

And the “Population Tubulin-Different-Phenotype (%)” value [4]?
Its value is 100% and 85%.

What about the “Population Apoptotic (%)” value [5] of the same compound?
Its value is 14%.

And the “Population Fragmented Nuclei (%)” value [5]?
Its value is 17%.

And the “Population Healthy Nuclei (%)” value [5]?
The value was 69%.

What about the “Population Hoechst High Intensity Objects (%)” value [5] of the same compound?
The value was 9%.

What about the “Population Membrane Permeable-Phenotype (%)” value [5] of the same compound?
Its value is 5%.

And the “Population Mitochondria Different-Phenotype (%)” value [5]?
Its value is 8%.

What about the “Population Mitotic Cells (%)” value [5] of the same compound?
The value was 85%.

What about the “Population Normal (%)” value [5] of the same compound?
The value was 90%.

And the “Population Pyknosed Nuclei (%)” value [5]?
The value was 12%.

What about the “Population Tubulin-Different-Phenotype (%)” value [5] of the same compound?
The value was 14%.

What about the “Total Cell Count” value [5] of the same compound?
The value was 667.

And the “Population Apoptotic (%)” value [6]?
Its value is 12%.

And the “Population Fragmented Nuclei (%)” value [6]?
Its value is 20%.

And the “Population Healthy Nuclei (%)” value [6]?
Its value is 77%.

And the “Population Hoechst High Intensity Objects (%)” value [6]?
The value was 4%.

And the “Population Membrane Permeable-Phenotype (%)” value [6]?
The value was 3%.

What about the “Population Mitochondria Different-Phenotype (%)” value [6] of the same compound?
The value was 4%.

And the “Population Mitotic Cells (%)” value [6]?
Its value is 87%.

What about the “Population Normal (%)” value [6] of the same compound?
Its value is 95%.

And the “Population Pyknosed Nuclei (%)” value [6]?
Its value is 2%.

And the “Population Tubulin-Different-Phenotype (%)” value [6]?
The value was 19%.

And the “Total Cell Count” value [6]?
The value was 2108.

And the “Population Apoptotic (%)” value [7]?
Its value is 74% and 37%.

And the “Population Fragmented Nuclei (%)” value [7]?
Its value is 12% and 14%.

What about the “Population Healthy Nuclei (%)” value [7] of the same compound?
The value was 31% and 55%.

What about the “Population Hoechst High Intensity Objects (%)” value [7] of the same compound?
The value was 24% and 22%.

And the “Population Membrane Permeable-Phenotype (%)” value [7]?
Its value is 1% and 7%.

What about the “Population Mitochondria Different-Phenotype (%)” value [7] of the same compound?
Its value is 98% and 51%.

And the “Population Mitotic Cells (%)” value [7]?
Its value is 25% and 62%.

And the “Population Normal (%)” value [7]?
The value was 75% and 77%.

And the “Population Pyknosed Nuclei (%)” value [7]?
The value was 55% and 30%.

What about the “Population Tubulin-Different-Phenotype (%)” value [7] of the same compound?
Its value is 98% and 73%.

And the “Total Cell Count” value [7]?
The value was 229 and 561.

What about the “Population Fragmented Nuclei (%)” value [8] of the same compound?
The value was 7% and 5%.

And the “Population Hoechst High Intensity Objects (%)” value [8]?
Its value is 19% and 9%.

What about the “Population Membrane Permeable-Phenotype (%)” value [8] of the same compound?
The value was 0% and 10%.

And the “Population Mitochondria Different-Phenotype (%)” value [8]?
Its value is 95% and 60%.

And the “Population Normal (%)” value [8]?
Its value is 80% and 90%.

And the “Population Tubulin-Different-Phenotype (%)” value [8]?
The value was 95% and 93%.

What about the “Population Apoptotic (%)” value [9] of the same compound?
Its value is 77%.

What about the “Population Fragmented Nuclei (%)” value [9] of the same compound?
The value was 18%.

What about the “Population Healthy Nuclei (%)” value [9] of the same compound?
Its value is 34%.

And the “Population Hoechst High Intensity Objects (%)” value [9]?
Its value is 23%.

What about the “Population Membrane Permeable-Phenotype (%)” value [9] of the same compound?
Its value is 0%.

What about the “Population Mitochondria Different-Phenotype (%)” value [9] of the same compound?
Its value is 100%.

What about the “Population Mitotic Cells (%)” value [9] of the same compound?
Its value is 22%.

And the “Population Normal (%)” value [9]?
Its value is 76%.

And the “Population Pyknosed Nuclei (%)” value [9]?
The value was 47%.

And the “Population Tubulin-Different-Phenotype (%)” value [9]?
Its value is 100%.

And the “Total Cell Count” value [9]?
Its value is 239.

What about the “Population Apoptotic (%)” value [10] of the same compound?
The value was 91%.

And the “Population Fragmented Nuclei (%)” value [10]?
Its value is 8%.

What about the “Population Healthy Nuclei (%)” value [10] of the same compound?
The value was 17%.

What about the “Population Hoechst High Intensity Objects (%)” value [10] of the same compound?
The value was 17%.

And the “Population Mitochondria Different-Phenotype (%)” value [10]?
The value was 90%.

What about the “Population Mitotic Cells (%)” value [10] of the same compound?
Its value is 8%.

And the “Population Normal (%)” value [10]?
The value was 82%.

And the “Population Pyknosed Nuclei (%)” value [10]?
Its value is 74%.

And the “Population Tubulin-Different-Phenotype (%)” value [10]?
The value was 85%.

What about the “Total Cell Count” value [10] of the same compound?
Its value is 147.
